The record followed here is ChEMBL document CHEMBL1123129, “Hypolipidemic activity of indan-1,3-dione derivatives in rodents” (J Med Chem, 1985).

Assay [1] relates to Mus musculus. As to the kind of experiment: In Vivo effect for the hypolipidemic activity on phosphatidate phosphohydrolase in CF1 mice after 16 days administered orally at a dose of 60 mg/kg. The class given is organism-based. Also on record: dose 60 mg/kg. An outline of the steps: (§1)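 CF1 male mice are dosed orally at 10–60 mg/kg per day for 16 days, with 1% CMC as the control vehicle. Liver is homogenized at 10% in 0.25 M sucrose + 0.001 M EDTA, pH 7.2. Enzymes are assayed by literature methods, with Lowry protein. Activity is given as % of control (X ± SD, N = 6), with p from Student's t test.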

Assay [2] relates to Mus musculus. Kind of assay: Compound was evaluated for the hypolipidemic activity in CF1 male mice at a dose of 40 mg/kg orally for Serum cholesterol at 9th day. The class given is functional. Conditions: route oral. The method, boiled down: (§2)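 CF1 male mice received the agent orally in 1% CMC at 10–60 mg/kg per day. Tail-vein blood was taken on days 9 and 16. Serum cholesterol was measured by modified Liebermann–Burchard on duplicate 25-µL samples, and serum triglyceride on day 16 in duplicate 50-µL samples. Values are % of vehicle control, mean ± SD, N = 6; Student's t test.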

Assay [3] deals with Mus musculus. As to the kind of experiment: Compound was evaluated for the hypolipidemic activity in CF1 male mice at a dose of 10 mg/kg orally for Serum cholesterol at 16th day. It counts as functional. As to conditions: route oral. An outline of the steps:
as §2

Assay [4] has as its target T1, ATP-citrate synthase (Mus musculus) (UniProt Q91V92).
T1 sequence (whole entry): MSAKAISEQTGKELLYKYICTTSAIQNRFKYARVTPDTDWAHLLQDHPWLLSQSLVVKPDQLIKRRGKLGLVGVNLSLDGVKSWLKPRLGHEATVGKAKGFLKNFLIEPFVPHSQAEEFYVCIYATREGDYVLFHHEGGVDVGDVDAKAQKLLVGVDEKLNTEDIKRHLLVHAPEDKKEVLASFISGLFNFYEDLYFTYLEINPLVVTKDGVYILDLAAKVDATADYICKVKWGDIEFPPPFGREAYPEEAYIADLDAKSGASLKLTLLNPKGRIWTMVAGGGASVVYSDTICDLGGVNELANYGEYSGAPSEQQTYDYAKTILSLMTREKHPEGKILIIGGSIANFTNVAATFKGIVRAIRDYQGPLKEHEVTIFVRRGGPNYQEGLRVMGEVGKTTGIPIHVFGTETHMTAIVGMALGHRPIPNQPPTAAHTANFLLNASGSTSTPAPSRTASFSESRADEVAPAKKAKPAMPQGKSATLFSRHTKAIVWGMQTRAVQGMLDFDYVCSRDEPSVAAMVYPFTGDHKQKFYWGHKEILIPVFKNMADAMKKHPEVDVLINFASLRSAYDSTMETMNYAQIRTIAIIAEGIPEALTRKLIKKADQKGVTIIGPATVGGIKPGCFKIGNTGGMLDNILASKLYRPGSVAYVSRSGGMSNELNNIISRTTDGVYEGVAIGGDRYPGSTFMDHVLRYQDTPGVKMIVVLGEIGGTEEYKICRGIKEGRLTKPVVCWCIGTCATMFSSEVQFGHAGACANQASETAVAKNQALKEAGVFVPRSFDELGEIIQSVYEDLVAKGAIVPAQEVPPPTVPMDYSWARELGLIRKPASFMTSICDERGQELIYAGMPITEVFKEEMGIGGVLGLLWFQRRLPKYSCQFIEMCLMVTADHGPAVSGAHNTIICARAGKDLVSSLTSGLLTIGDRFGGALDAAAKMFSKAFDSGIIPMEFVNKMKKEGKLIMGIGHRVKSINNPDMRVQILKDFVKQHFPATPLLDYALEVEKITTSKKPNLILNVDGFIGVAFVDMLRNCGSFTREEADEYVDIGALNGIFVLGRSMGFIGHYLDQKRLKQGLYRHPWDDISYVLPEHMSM
As to the kind of experiment: In Vitro evaluation for the CF1 liver enzyme activity on ATP-Citrate Lyase exchange at concentration 50 uM. The method, boiled down: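 Liver was taken from CF1 male mice and made into 10% homogenates, which were incubated with test compound at 50, 100 or 200 µM. Each enzyme was assayed by its literature method, and protein was measured by Lowry. N = 6. Activity is expressed as % of untreated control ± SD.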

The test system of assay [5] is Rattus norvegicus. Kind of assay: Compound was evaluated for the hypolipidemic activity at 20 mg/kg per day orally for 14 days on triglycerides content in rat feces. It counts as functional. Conditions: route oral. An outline of the steps: (§3)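 Male Sprague–Dawley rats were dosed orally for 14 days. Liver, small intestine and a 24-h fecal collection were lipid-extracted. Extracts were assayed for cholesterol (modified Liebermann–Burchard), triglyceride (enzymatic kit), neutral lipids, phospholipids and protein. Values are % of 1% CMC vehicle control, mean ± SD, N = 6.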

For assay [6], the species on record is Mus musculus. Kind of assay: In Vitro evaluation for the CF1 liver enzyme activity on Hepatic lipoprotein lipase at concentration 100 uM. The class given is functional. The method, boiled down: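 Mouse liver enzymes assayed in vitro on 10% homogenates of CF1 male mouse liver, with test drug added at 50–200 μM. Each enzyme follows a published procedure. Protein is measured by Lowry. Activity is given as % of untreated control (X ± SD, N = 6).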

Assay [7] deals with Mus musculus. As to the kind of experiment: Compound was evaluated for the hypolipidemic activity in CF1 male mice at a dose of 10 mg/kg orally for Serum cholesterol at 9th day. The class given is functional. Conditions: route oral. An outline of the steps: as §2
The target in assay [8] is T2, Sterol O-acyltransferase 1 (Mus musculus) (UniProt Q61263).
T2 sequence (whole entry): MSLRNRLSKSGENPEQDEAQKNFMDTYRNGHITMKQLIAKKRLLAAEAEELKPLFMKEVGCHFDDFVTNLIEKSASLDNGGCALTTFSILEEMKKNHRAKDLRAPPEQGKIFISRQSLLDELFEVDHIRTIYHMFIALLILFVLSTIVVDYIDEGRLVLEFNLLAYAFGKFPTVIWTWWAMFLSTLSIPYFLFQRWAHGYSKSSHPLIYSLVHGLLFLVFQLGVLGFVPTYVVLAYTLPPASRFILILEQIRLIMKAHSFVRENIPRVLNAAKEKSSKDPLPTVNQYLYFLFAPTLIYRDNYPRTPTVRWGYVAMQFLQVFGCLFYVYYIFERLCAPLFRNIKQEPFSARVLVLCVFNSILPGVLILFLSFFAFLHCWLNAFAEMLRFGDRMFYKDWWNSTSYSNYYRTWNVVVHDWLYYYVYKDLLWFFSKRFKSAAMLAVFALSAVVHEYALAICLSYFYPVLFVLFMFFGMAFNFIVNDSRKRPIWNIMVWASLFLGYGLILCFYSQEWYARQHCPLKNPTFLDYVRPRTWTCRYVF
As to the kind of experiment: In Vivo effect for the hypolipidemic activity on Acyl-COA cholesterol acyltransferase in CF1 mice after 16 days of oral administration at a dose of 60 mg/kg. The class given is functional, organism-based. Also noted: dose 60 mg/kg. An outline of the steps: as §1

Assay [9] has as its system Mus musculus. Kind of assay: Compound was evaluated for the hypolipidemic activity in CF1 male mice at a dose of 40 mg/kg orally for Serum triglyceride at 16th day. The class given is functional. Conditions: route oral. An outline of the steps:
as §2

For assay [10], the target named is T2, Sterol O-acyltransferase 1 (Mus musculus). As to the kind of experiment: In Vivo effect for the hypolipidemic activity on Acyl-COA cholesterol acyltransferase in CF1 mice after 16 days of oral administration at a dose of 40 mg/kg. It counts as functional, organism-based. Also on record: dose 40 mg/kg. An outline of the steps: as §1
In assay [11] the test system is Mus musculus. Kind of assay: In Vivo effect for the hypolipidemic activity on Acetyl-coenzyme A synthetase in CF1 mice after 16 days of oral administration at a dose of 10 mg/kg. The class given is functional. An outline of the steps: as §1
The target of assay [12] is T2, Sterol O-acyltransferase 1 (Mus musculus). Kind of assay: In Vivo effect for the hypolipidemic activity on Acyl-COA cholesterol acyltransferase in CF1 mice after 16 days of oral administration at a dose of 20 mg/kg. Also noted: dose 20 mg/kg. The class given is functional, organism-based. The method, boiled down: as §1
Assay [13] concerns Rattus norvegicus. As to the kind of experiment: Compound was evaluated for the hypolipidemic activity at 20 mg/kg per day orally for 14 days on neutral lipids content in rat feces. It counts as functional. As to conditions: route oral. The method, boiled down:
as §3

Regarding `COc1ccc(C2C(=O)c3ccccc3C2=O)cc1` [ANISINDIONE], the Control with Mus musculus [1] stood at 100%; in the assay with Mus musculus [2], 79%; with Mus musculus [3] it was 63%; in [4] it was 72%; with Rattus norvegicus [5], 118%; in the assay listed under Mus musculus [6] it was 94%. In addition, the Control in the assay on Mus musculus [7] is 82%; in assay [8] it was 48%; in the assay on Mus musculus [9], 73%; in assay [10], 42%; in the assay on Mus musculus [11], 83%; in assay [12], 48%. The same compound gave a Control in the assay on Rattus norvegicus [13] of 101%.
